# DSG3 Ab inh: inhibitors of pemphigus antibody binding to human desmoglein-3; 310,000 tested, 0.48% active; binding (percent of control), % at 10 µM; DSG3-coupled beads, scFv-anti-DSG3-GFP binding, flow cytometry; hits give low values; P32926;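 active = binding more than 3 SD below its plate's average and above zero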;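 note: hits lower antibody fragment binding to DSG3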
# UHRF1 MBD2 ctr: blocks human UHRF1 binding to methylated DNA; UHRF1 binding to methylated oligo, TR-FRET; inhibition, % at 4.4 µM; 370,000 tested, 0.75% active; AID 687016; in the data active = inhibition above about 21%;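 note: UHRF1 SRA domain binding a hemimethylated CpG hairpin DNA probe; 0% = median of test compound wells and 100% = reference inhibitor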
# SUMO1-SIM PPI: modulators of human SUMO1-mediated protein-protein interactions; P63165; SUMO1 binding to a labelled peptide, TR-FRET, 1 h; inhibition, % at 20 µM; 360,000 tested, 0.33% active; AID 602429; in the data active = inhibition above about 37%
# Target sequence (P63165 whole entry, looked up): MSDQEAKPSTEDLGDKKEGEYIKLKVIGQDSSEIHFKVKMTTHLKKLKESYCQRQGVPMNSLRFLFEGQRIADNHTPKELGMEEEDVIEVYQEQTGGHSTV
# HCV NS3 hel inh: HCV NS3 helicase inhibition | NS3 helicase DNA unwinding, Cy5 molecular beacon fluorescence | inhibition, % at 10.9 µM | 290,000 tested, 0.56% active | AID 1800;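 active = inhibition above the mean of all tested compounds plus 3 SD, set per campaign, cut at about 35% in these data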;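 note: 0% = DMSO wells and 100% = thioflavine S control wells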
#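 assay system = NS3 helicase fragment of HCV | buffer or medium = MOPS pH 6.5, MgCl2, DTT, Tween20, BSA | timing = 60 min unwinding reaction at 25 °C after ATP addition | signal = Cy5 beacon fluorescence read at start and 1 h | read-out basis = % inhibition of unwinding | control set = low DMSO, high thioflavine S at 110 µM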
# MBD2 inh: MBD2-methylated oligo binding inhibition. TR-FRET, MBD2 binding to methylated oligonucleotide. inhibition, % at 4.4 µM. 370,000 tested, 0.31% active; in the data active = inhibition above about 13%
# Target sequence (Q9UBB5 whole entry, looked up): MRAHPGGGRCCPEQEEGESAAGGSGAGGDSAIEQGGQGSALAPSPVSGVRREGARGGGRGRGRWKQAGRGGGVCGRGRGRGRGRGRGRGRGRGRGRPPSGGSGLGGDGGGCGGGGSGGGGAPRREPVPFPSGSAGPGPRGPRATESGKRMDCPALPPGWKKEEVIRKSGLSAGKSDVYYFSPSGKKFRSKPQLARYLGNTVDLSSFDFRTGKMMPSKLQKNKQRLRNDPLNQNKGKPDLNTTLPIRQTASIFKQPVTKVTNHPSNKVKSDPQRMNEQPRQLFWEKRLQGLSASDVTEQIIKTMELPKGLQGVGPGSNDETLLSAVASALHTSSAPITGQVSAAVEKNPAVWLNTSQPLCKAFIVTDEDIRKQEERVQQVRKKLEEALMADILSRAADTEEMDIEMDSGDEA
# DNMT1 inh: inhibitors of human DNMT1; P26358; DNMT1 molecular beacon, Hinp1I cleavage, fluorescence; inhibition (reported as % activation of signal), % at 10 µM; 360,000 tested, 0.83% active; AID 588458; in the data active = inhibition above about 50%
# * hit, by the source's call; / = not tested or not shown; ! = not active in a repeat. Hits are enriched below; roughly 2.5% of the tested compounds scored in any of these assays.
SMILES,DSG3 Ab inh,UHRF1 MBD2 ctr,SUMO1-SIM PPI,HCV NS3 hel inh,MBD2 inh,DNMT1 inh
CCOC(=O)c1c(N)nn(C(=O)C(C)(C)C)c1-c1ccccc1,92*,-1,1,1,-3,0
COC(=O)c1cc2c(c3c4cc(OC)ccc4n(S(=O)(=O)c4ccc(C)cc4)c13)C(=O)N(Cc1ccccc1)C2,/,0,/,/,1,/
O=C(CCSCc1ccccc1Cl)NC1CCCC1,99,24*,2,-2,11,6
O=C(COC(=O)c1ccc(S(=O)(=O)N2CCCC2)cc1)NCc1ccc(Cl)cc1,71*,-2,0,2,0,15
O=C(CSC1=Nc2ccccc2C2CC=NN12)Nc1ccc(F)cc1Cl (stereo not given),30*,0,3,7,-3,2
Cc1[nH]c2ccccc2c1C(=O)CSc1ncn[nH]1,100,5,7,-4,3,1
O=C(O)c1ccc(N=Nc2c(-c3ccccc3)[nH]oc2=O)cc1,89,-1,-26,-9,-9,5
COC(=O)c1ccc2nc(-c3ccc(C#N)cc3)c(Cc3cccc(Cl)c3)n2c1,/,21*,1,/,3,/
CNC(=O)c1nnc(Cc2ccc(F)cc2)o1,100,0,2,/,5,6
CC(=O)N1CC=CC1(C)C(=O)O (stereo not given),104,31*,3,4,-2,7
CN(C)c1ccc(C#Cc2ccc3cc(CCCO)oc(=O)c3c2)cc1,84*,5,-37,/,-3,-4
Cc1ccc(NC(=O)CN2C(=O)N/C(=C/c3ccccc3OCc3cccc(C(=O)O)c3)C2=O)cc1,119,0,-17,35,-5,3
COc1ccc(CN(C(=O)c2ccco2)C2CC(C)N(C)CC2C)cc1 (stereo not given),103,-1,-6,7,-4,-1
Cc1cc(OCC(=O)NCc2cccnc2)c2c(C)c(C)c(=O)oc2c1,104,0,-13,0,-1,4
COc1ccc(S(=O)(=O)N2CCc3ccccc32)cc1C(=O)N1CCC(C)CC1,/,-1,1,/,-1,0
CCNC(=S)N/N=C/c1c(C)nn(-c2cccc(Cl)c2)c1Cl,/,0,-5,-5,0,-2
Cc1ccc(C2=NN=C(NC(=O)CSc3nc(C)cc(C)n3)SC2)cc1,/,0,/,-5,0,/
CC[C@@H](C)[C@@H]1CN([C@@H](CN2CCC[C@H]2CN2C(N)=NC[C@@H]2Cc2ccccc2)C(C)C)C(=N)N1CCCC1CCCC1,102,/,-54,/,/,10
Cc1cc(=O)oc2cc(NC(=O)COc3cccc(C(F)(F)F)c3)ccc12,90,56*,2,/,7,33
CCc1ccc(NC(=O)c2cnc3scc(C)n3c2=O)cc1,98,46*,4,5,1,-1
CC(C)NC(=O)COc1ccc(OCc2ccccc2)cc1,101,-1,-3,3,2,3
C=C[C@H]1CN2CC[C@H]1C[C@@H]2[C@@H](O)c1ccnc2ccc(OC)cc12,99,42*!,20,/,4,1
CCCC#Cc1ccc2c(c1)O[C@H](CN(C)C(=O)CC1CC1)[C@H](C)CN([C@@H](C)CO)S2(=O)=O,/,24*,8,/,11,4
CC1CCCC(NC(=O)CSc2nncs2)C1C (stereo not given),/,7,-2,/,0,3
O=C(CSc1nnc(SCc2ccc(Cl)cc2)s1)N/N=C/c1c[nH]c2ccccc12,97,-2,42*,-9,1,70*
SMILES,DSG3 Ab inh,UHRF1 MBD2 ctr,SUMO1-SIM PPI,HCV NS3 hel inh,MBD2 inh,DNMT1 inh
Cc1[nH]c2ccc(C(=O)OCC(=O)Nc3cccc(S(N)(=O)=O)c3)cc2c1C,/,0,60*,/,-4,-19
Cc1ccc(S(=O)(=O)N2CCN(C(C)C(=O)N3CCCc4ccccc43)CC2)cc1 (stereo not given),99,27*,0,-10,1,-4
O=C(CC1C(=O)NCCN1Cc1cccc(F)c1F)NCCCC1CCCC1 (stereo not given),106,-2,-5,12,0,-4
C=CCOc1cccc(C2C(C(=O)c3cc4ccccc4o3)=C(O)C(=O)N2c2cc(C)on2)c1 (stereo not given),92,2,-13,32,4,4
CN1OC[C@@H]2CN(C(=O)C(C)(C)C)[C@H](c3ccc(-c4cc5ccccc5o4)cc3)C[C@@H]21,61*,-4,-9,/,0,-2
CC(=O)N1CCN(C(=O)c2cccc(S(=O)(=O)N3CCN(c4ccccc4)CC3)c2)CC1,/,-3,5,/,3,-1
CCOc1ccc(S(=O)(=O)NC(=O)c2ccccc2)cc1,/,3,-1,0,-6,0
O=C(/C=C/c1ccc(Cl)c([N+](=O)[O-])c1)Nc1ccc(NC(=O)c2ccco2)cc1,95,4,1,-10,-1,10
COc1cc(C(=O)Nc2nnc(C)s2)c([N+](=O)[O-])cc1OC,85*,-2,-12,-6,-4,1
COc1ccc(Cc2nnc(NC(=O)Cc3cccs3)s2)cc1OC,/,13,12,4,4,75*
O=C(CSc1nncs1)Nc1ccc2[nH]c(=O)[nH]c2c1,108,-1,66*,/,2,1
N/C(=N\OC(=O)c1cc([N+](=O)[O-])ccc1Cl)c1ccccn1,/,46*,-33,-1,-6,1
O=Cc1ccc(-n2cccn2)cc1,113,-1,-1,-8,3,0
CC(C)c1ccc(CNc2ncc(Br)cn2)cc1,103,1,-1,2,-1,2
O=C(COC(=O)[C@@H]1CCCN1S(=O)(=O)c1ccccc1F)Nc1ccc(OC(F)F)cc1,100,-3,3,0,-4,-3
COc1ccccc1/C=N/NC(=O)CCn1cnc2ccccc21,101,-1,-4,-1,-3,0
CN1C=C/C(=C\c2cc[n+](C)c3ccccc23)c2ccccc21,94,27*,-18,12,10,41
COc1ccccc1C(NC(=O)C1CCN(CCOc2ccc(Cl)cc2)CC1)c1ccccn1 (stereo not given),/,1,-2,/,-2,-5
Cc1cccc2c1NC(=O)C2=O,93,9,-10,/,5,50*
O=C(Cc1cccs1)Nc1nnc(SCC(=O)NC2CCCCC2)s1,96,-3,-1,-7,-3,6
O=C(O)CN1CCNCCN(CC(=O)O)CCNCC1,96,3,59*,/,-2,9
O=C(NCCCNc1ccc(C(F)(F)F)cc1[N+](=O)[O-])c1ccc(Cl)cc1,83,52*,-14,2,0,-3
O=C(O)CCN1C(=O)/C(=C\c2ccc(-c3nc4ccccc4s3)o2)SC1=S,96,/,87*,21,/,109*
C=C(CN(C)C)C(=O)c1ccc(C)cc1C,88,-2,0,/,2,-10
O=C(COc1ccc(Cl)cc1Cl)NC(=S)Nc1ccccc1C(=O)O,/,/,/,25,/,/
